ChEMBL document CHEMBL4689842, “EUbOPEN Chemogenomics Library wave 1” (2021)
Several values for one entry are separate records, joined by “and”; a condition that tells them apart may be missing. Identical values can stand only once.

Test system: HEK-293T
Experiment: Multiplex assay against HEK293T;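 as to Population Tubulin-Different-Phenotype (%): share of the cells with healthy nuclei that show this phenotype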
Type: toxicity, cell-based
Conditions: human
Summary of the method: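 Hoechst33342, BioTracker Green Microtubule Cytoskeleton Dye, MitoTracker Red and Annexin V Alexa Fluor 680 were added to live cells at seeding, and imaging on a CQ1 microscope at 37°C and 5% CO2 followed compound addition. Gating by CellPathfinder machine learning separated cells into Hoechst high-intensity objects or normal cells, then normal cells into healthy, pyknosed or fragmented nuclei, then pyknosed cells into mitotic or apoptotic. Per cents of healthy-nucleus cells are reported for the tubulin, mitochondrial-mass and membrane-permeability phenotypes.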

[1] = 12 h, 1 µM, compound concentration 1 uM, replicate 1
[2] = 12 h, 1 µM, compound concentration 1 uM, replicate 2
[3] = 12 h, 10 µM, compound concentration 10 uM, replicate 1
[4] = 12 h, 10 µM, compound concentration 10 uM, replicate 2
[5] = 24 h, 1 µM, compound concentration 1 uM, replicate 1
[6] = 24 h, 1 µM, compound concentration 1 uM, replicate 2
[7] = 24 h, 10 µM, compound concentration 10 uM, replicate 1
[8] = 24 h, 10 µM, compound concentration 10 uM, replicate 2
[9] = 48 h, 1 µM, compound concentration 1 uM, replicate 1
[10] = 48 h, 1 µM, compound concentration 1 uM, replicate 2
[11] = 48 h, 10 µM, compound concentration 10 uM, replicate 1
[12] = 48 h, 10 µM, compound concentration 10 uM, replicate 2

Structure (SMILES): CNc1oc(-c2cccc3ccccc23)nc1C#N
- Population Apoptotic (%) [1]: 59%
- Population Fragmented Nuclei (%) [1]: 14%
- Population Healthy Nuclei (%) [1]: 60%
- Population Hoechst High Intensity Objects (%) [1]: 30%
- Population Membrane Permeable-Phenotype (%) [1]: 3%
- Population Mitochondria Different-Phenotype (%) [1]: 62%
- Population Mitotic Cells (%) [1]: 40%
- Population Normal (%) [1]: 69%
- Population Pyknosed Nuclei (%) [1]: 25%
- Population Tubulin-Different-Phenotype (%) [1]: 31%
- Total Cell Count [1]: 276
- Population Apoptotic (%) [2]: 14%
- Population Fragmented Nuclei (%) [2]: 8%
- Population Healthy Nuclei (%) [2]: 61%
- Population Hoechst High Intensity Objects (%) [2]: 11%
- Population Membrane Permeable-Phenotype (%) [2]: 8%
- Population Mitochondria Different-Phenotype (%) [2]: 16%
- Population Mitotic Cells (%) [2]: 85%
- Population Normal (%) [2]: 88%
- Population Pyknosed Nuclei (%) [2]: 29%
- Population Tubulin-Different-Phenotype (%) [2]: 12%
- Total Cell Count [2]: 270
- Population Apoptotic (%) [3]: 41%
- Population Fragmented Nuclei (%) [3]: 83%
- Population Healthy Nuclei (%) [3]: 15%
- Population Hoechst High Intensity Objects (%) [3]: 41%
- Population Membrane Permeable-Phenotype (%) [3]: 0%
- Population Mitochondria Different-Phenotype (%) [3]: 1%
- Population Mitotic Cells (%) [3]: 58%
- Population Normal (%) [3]: 58%
- Population Pyknosed Nuclei (%) [3]: 1%
- Population Tubulin-Different-Phenotype (%) [3]: 0%
- Total Cell Count [3]: 2858
- Population Apoptotic (%) [4]: 25%
- Population Fragmented Nuclei (%) [4]: 86%
- Population Healthy Nuclei (%) [4]: 12%
- Population Hoechst High Intensity Objects (%) [4]: 47%
- Population Membrane Permeable-Phenotype (%) [4]: 4%
- Population Mitochondria Different-Phenotype (%) [4]: 2%
- Population Mitotic Cells (%) [4]: 75%
- Population Normal (%) [4]: 52%
- Population Pyknosed Nuclei (%) [4]: 0%
- Population Tubulin-Different-Phenotype (%) [4]: 1%
- Total Cell Count [4]: 2861
- Population Apoptotic (%) [5]: 38%
- Population Fragmented Nuclei (%) [5]: 17%
- Population Healthy Nuclei (%) [5]: 64%
- Population Hoechst High Intensity Objects (%) [5]: 29%
- Population Membrane Permeable-Phenotype (%) [5]: 6%
- Population Mitochondria Different-Phenotype (%) [5]: 41%
- Population Mitotic Cells (%) [5]: 61%
- Population Normal (%) [5]: 70%
- Population Pyknosed Nuclei (%) [5]: 17%
- Population Tubulin-Different-Phenotype (%) [5]: 25%
- Total Cell Count [5]: 325
- Population Apoptotic (%) [6]: 32%
- Population Fragmented Nuclei (%) [6]: 6%
- Population Healthy Nuclei (%) [6]: 79%
- Population Hoechst High Intensity Objects (%) [6]: 14%
- Population Membrane Permeable-Phenotype (%) [6]: 15%
- Population Mitochondria Different-Phenotype (%) [6]: 8%
- Population Mitotic Cells (%) [6]: 67%
- Population Normal (%) [6]: 85%
- Population Pyknosed Nuclei (%) [6]: 13%
- Population Tubulin-Different-Phenotype (%) [6]: 26%
- Total Cell Count [6]: 316
- Population Apoptotic (%) [7]: 15%
- Population Fragmented Nuclei (%) [7]: 83%
- Population Healthy Nuclei (%) [7]: 15%
- Population Hoechst High Intensity Objects (%) [7]: 40%
- Population Membrane Permeable-Phenotype (%) [7]: 0%
- Population Mitotic Cells (%) [7]: 84%
- Population Normal (%) [7]: 59%
- Population Pyknosed Nuclei (%) [7]: 0%
- Population Tubulin-Different-Phenotype (%) [7]: 0%
- Total Cell Count [7]: 2556
- Population Apoptotic (%) [8]: 13%
- Population Fragmented Nuclei (%) [8]: 88%
- Population Healthy Nuclei (%) [8]: 10%
- Population Hoechst High Intensity Objects (%) [8]: 48%
- Population Membrane Permeable-Phenotype (%) [8]: 4%
- Population Mitochondria Different-Phenotype (%) [8]: 1%
- Population Mitotic Cells (%) [8]: 86%
- Population Normal (%) [8]: 51%
- Population Pyknosed Nuclei (%) [8]: 1%
- Population Tubulin-Different-Phenotype (%) [8]: 3%
- Total Cell Count [8]: 2734
- Population Apoptotic (%) [9]: 39%
- Population Fragmented Nuclei (%) [9]: 14%
- Population Healthy Nuclei (%) [9]: 78%
- Population Hoechst High Intensity Objects (%) [9]: 32%
- Population Membrane Permeable-Phenotype (%) [9]: 2%
- Population Mitochondria Different-Phenotype (%) [9]: 17%
- Population Mitotic Cells (%) [9]: 60%
- Population Normal (%) [9]: 67%
- Population Pyknosed Nuclei (%) [9]: 7%
- Population Tubulin-Different-Phenotype (%) [9]: 17%
- Total Cell Count [9]: 470
- Population Apoptotic (%) [10]: 18%
- Population Fragmented Nuclei (%) [10]: 8%
- Population Healthy Nuclei (%) [10]: 84%
- Population Hoechst High Intensity Objects (%) [10]: 14%
- Population Membrane Permeable-Phenotype (%) [10]: 7%
- Population Mitochondria Different-Phenotype (%) [10]: 3%
- Population Mitotic Cells (%) [10]: 81%
- Population Normal (%) [10]: 85%
- Population Pyknosed Nuclei (%) [10]: 6%
- Population Tubulin-Different-Phenotype (%) [10]: 14%
- Total Cell Count [10]: 536
- Population Apoptotic (%) [11]: 15%
- Population Fragmented Nuclei (%) [11]: 82%
- Population Healthy Nuclei (%) [11]: 16%
- Population Hoechst High Intensity Objects (%) [11]: 43%
- Population Membrane Permeable-Phenotype (%) [11]: 0%
- Population Mitochondria Different-Phenotype (%) [11]: 0%
- Population Mitotic Cells (%) [11]: 85%
- Population Normal (%) [11]: 56%
- Population Pyknosed Nuclei (%) [11]: 1%
- Population Tubulin-Different-Phenotype (%) [11]: 0%
- Total Cell Count [11]: 2084
- Population Apoptotic (%) [12]: 16%
- Population Fragmented Nuclei (%) [12]: 84%
- Population Healthy Nuclei (%) [12]: 14%
- Population Hoechst High Intensity Objects (%) [12]: 52%
- Population Membrane Permeable-Phenotype (%) [12]: 1%
- Population Mitotic Cells (%) [12]: 83%
- Population Normal (%) [12]: 47%
- Population Tubulin-Different-Phenotype (%) [12]: 1%
- Total Cell Count [12]: 2135

Structure (SMILES): CC(=O)O[C@H]1C(=O)[C@@]2(C)[C@H]([C@H](OC(=O)c3ccccc3)[C@]3(O)C[C@H](OC(=O)[C@H](O)[C@@H](NC(=O)c4ccccc4)c4ccccc4)C(C)=C1C3(C)C)[C@]1(OC(C)=O)CO[C@@H]1C[C@@H]2O [PACLITAXEL]
- Population Apoptotic (%) [1]: 21% and 24%
- Population Fragmented Nuclei (%) [1]: 12% and 13%
- Population Healthy Nuclei (%) [1]: 71% and 68%
- Population Hoechst High Intensity Objects (%) [1]: 10% and 14%
- Population Membrane Permeable-Phenotype (%) [1]: 4%
- Population Mitochondria Different-Phenotype (%) [1]: 3% and 4%
- Population Mitotic Cells (%) [1]: 78% and 75%
- Population Normal (%) [1]: 89% and 85%
- Population Pyknosed Nuclei (%) [1]: 15% and 18%
- Population Tubulin-Different-Phenotype (%) [1]: 2%
- Population Apoptotic (%) [2]: 7% and 10%
- Population Fragmented Nuclei (%) [2]: 10% and 8%
- Population Healthy Nuclei (%) [2]: 85% and 87%
- Population Hoechst High Intensity Objects (%) [2]: 1%
- Population Membrane Permeable-Phenotype (%) [2]: 1% and 0%
- Population Mitochondria Different-Phenotype (%) [2]: 5%
- Population Mitotic Cells (%) [2]: 92% and 89%
- Population Normal (%) [2]: 98%
- Population Pyknosed Nuclei (%) [2]: 3% and 4%
- Population Apoptotic (%) [3]: 23% [middle of 4 runs]
- Population Fragmented Nuclei (%) [3]: 15% and 13% and 11% and 10%
- Population Healthy Nuclei (%) [3]: 69% and 72% and 76% and 75%
- Population Hoechst High Intensity Objects (%) [3]: 11% and 7% and 8%
- Population Membrane Permeable-Phenotype (%) [3]: 8% and 5% and 4%
- Population Mitochondria Different-Phenotype (%) [3]: 5% and 4% and 3%
- Population Mitotic Cells (%) [3]: 80% and 77% and 72% and 76%
- Population Normal (%) [3]: 88% and 92% and 91%
- Population Pyknosed Nuclei (%) [3]: 14% [middle of 4 runs]
- Population Tubulin-Different-Phenotype (%) [3]: 2% and 3%
- Population Apoptotic (%) [4]: 12% and 6% and 9%
- Population Fragmented Nuclei (%) [4]: 8% and 14%
- Population Healthy Nuclei (%) [4]: 86% and 81% and 85%
- Population Hoechst High Intensity Objects (%) [4]: 1% and 3% and 2%
- Population Membrane Permeable-Phenotype (%) [4]: 1% and 0%
- Population Mitochondria Different-Phenotype (%) [4]: 7%
- Population Mitotic Cells (%) [4]: 87% and 93% and 90%
- Population Normal (%) [4]: 98% and 96% and 97%
- Population Pyknosed Nuclei (%) [4]: 4% and 3%
- Population Tubulin-Different-Phenotype (%) [4]: 4% and 1%
- Population Apoptotic (%) [5]: 10% and 29%
- Population Fragmented Nuclei (%) [5]: 12% and 13%
- Population Healthy Nuclei (%) [5]: 79%
- Population Hoechst High Intensity Objects (%) [5]: 7% and 8%
- Population Membrane Permeable-Phenotype (%) [5]: 8% and 7%
- Population Mitochondria Different-Phenotype (%) [5]: 2% and 4%
- Population Mitotic Cells (%) [5]: 89% and 70%
- Population Normal (%) [5]: 92% and 91%
- Population Pyknosed Nuclei (%) [5]: 8% and 7%
- Population Tubulin-Different-Phenotype (%) [5]: 2% and 4%
- Population Apoptotic (%) [6]: 7%
- Population Fragmented Nuclei (%) [6]: 24% and 32%
- Population Healthy Nuclei (%) [6]: 73% and 65%
- Population Hoechst High Intensity Objects (%) [6]: 3% and 4%
- Population Membrane Permeable-Phenotype (%) [6]: 5% and 3%
- Population Mitochondria Different-Phenotype (%) [6]: 1% and 0%
- Population Mitotic Cells (%) [6]: 92%
- Population Normal (%) [6]: 96% and 95%
- Population Pyknosed Nuclei (%) [6]: 1%
- Population Apoptotic (%) [7]: 22% [middle of 4 runs]
- Population Fragmented Nuclei (%) [7]: 15% [middle of 4 runs]
- Population Healthy Nuclei (%) [7]: 80% and 78% and 81% and 79%
- Population Hoechst High Intensity Objects (%) [7]: 5% and 3% and 6%
- Population Membrane Permeable-Phenotype (%) [7]: 10% and 7%
- Population Mitochondria Different-Phenotype (%) [7]: 2% and 3%
- Population Mitotic Cells (%) [7]: 77% and 76% and 82% and 79%
- Population Normal (%) [7]: 94% and 96% and 93%
- Population Pyknosed Nuclei (%) [7]: 4% and 5% and 6% and 7%
- Population Tubulin-Different-Phenotype (%) [7]: 4% and 5%
- Population Fragmented Nuclei (%) [8]: 30% [middle of 4 runs]
- Population Healthy Nuclei (%) [8]: 73% and 69% and 60% and 67%
- Population Hoechst High Intensity Objects (%) [8]: 4%
- Population Membrane Permeable-Phenotype (%) [8]: 3% and 2%
- Population Mitochondria Different-Phenotype (%) [8]: 1% and 0%
- Population Mitotic Cells (%) [8]: 87% and 96% and 93% and 98%
- Population Normal (%) [8]: 95%
- Population Pyknosed Nuclei (%) [8]: 1% and 2%
- Population Tubulin-Different-Phenotype (%) [8]: 2%
